Calls of active or inactive are those of the source.
How the values were obtained:
[1] = molecular target: T1, Toll-like receptor 9 (Homo sapiens) (UniProt Q9NR96); experiment: Induction of TLR9-mediated human B cell proliferation assessed as [3H]thymidine uptake after 56 hrs by scintillation counting
T1 sequence (whole entry): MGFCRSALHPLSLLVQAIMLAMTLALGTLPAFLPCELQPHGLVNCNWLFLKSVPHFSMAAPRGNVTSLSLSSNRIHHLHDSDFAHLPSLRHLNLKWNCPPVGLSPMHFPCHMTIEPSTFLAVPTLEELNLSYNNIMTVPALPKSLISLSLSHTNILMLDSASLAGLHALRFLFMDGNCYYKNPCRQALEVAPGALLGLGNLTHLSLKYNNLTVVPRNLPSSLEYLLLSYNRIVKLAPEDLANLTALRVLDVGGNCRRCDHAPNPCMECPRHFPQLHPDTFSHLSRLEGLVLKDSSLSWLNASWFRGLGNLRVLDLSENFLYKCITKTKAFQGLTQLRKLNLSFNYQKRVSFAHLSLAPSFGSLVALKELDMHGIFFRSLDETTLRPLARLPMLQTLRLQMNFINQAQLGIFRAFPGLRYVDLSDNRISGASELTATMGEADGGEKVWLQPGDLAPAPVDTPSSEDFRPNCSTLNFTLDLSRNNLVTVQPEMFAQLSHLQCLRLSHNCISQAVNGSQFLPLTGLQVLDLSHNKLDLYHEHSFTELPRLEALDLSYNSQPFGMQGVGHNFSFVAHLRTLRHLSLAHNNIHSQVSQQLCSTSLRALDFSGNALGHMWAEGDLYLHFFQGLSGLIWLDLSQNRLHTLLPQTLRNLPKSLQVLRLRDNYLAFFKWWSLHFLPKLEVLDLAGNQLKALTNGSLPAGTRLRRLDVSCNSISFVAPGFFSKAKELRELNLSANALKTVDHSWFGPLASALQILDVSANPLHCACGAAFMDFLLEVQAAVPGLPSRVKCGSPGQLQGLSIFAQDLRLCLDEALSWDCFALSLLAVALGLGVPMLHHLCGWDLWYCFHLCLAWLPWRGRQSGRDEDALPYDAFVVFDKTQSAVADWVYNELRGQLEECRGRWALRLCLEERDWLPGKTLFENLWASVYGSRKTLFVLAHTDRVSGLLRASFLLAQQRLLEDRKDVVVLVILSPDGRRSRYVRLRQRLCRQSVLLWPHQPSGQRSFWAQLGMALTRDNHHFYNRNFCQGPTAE
Method in brief: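 B cells were purified from human PBMCs (healthy volunteers), about 1 × 10⁵ cells, and stimulated with various agonist concentrations for 56 h. Cells were then pulsed with 0.75 μCi [³H]-thymidine and harvested 16 h later. Incorporation was counted by scintillation and reported as cpm.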

Mus musculus = experiment: Immunostimulatory activity in C57BL/6 mouse assessed as increase in serum IL12 level at 1 mg/kg, sc after 2 hrs by ELISA; assay type: functional, organism-based; parameters: dose 1 mg/kg
Method in brief: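 Female C57BL/6 mice (n=3) received a single subcutaneous agonist dose of 1 mg/kg. Blood was taken by retro-orbital bleeding 2 h later, and serum IL-12 was measured by sandwich ELISA. Values are the mean of three mice ± SD.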

[2] = molecular target: T2, Toll-like receptor 9 (Mus musculus) (UniProt Q9EQU3); experiment: Induction of TLR9-mediated IL6 production in C57BL/6 mouse spleen cells after 24 hrs by ELISA; assay type: cell-based
T2 sequence (whole entry): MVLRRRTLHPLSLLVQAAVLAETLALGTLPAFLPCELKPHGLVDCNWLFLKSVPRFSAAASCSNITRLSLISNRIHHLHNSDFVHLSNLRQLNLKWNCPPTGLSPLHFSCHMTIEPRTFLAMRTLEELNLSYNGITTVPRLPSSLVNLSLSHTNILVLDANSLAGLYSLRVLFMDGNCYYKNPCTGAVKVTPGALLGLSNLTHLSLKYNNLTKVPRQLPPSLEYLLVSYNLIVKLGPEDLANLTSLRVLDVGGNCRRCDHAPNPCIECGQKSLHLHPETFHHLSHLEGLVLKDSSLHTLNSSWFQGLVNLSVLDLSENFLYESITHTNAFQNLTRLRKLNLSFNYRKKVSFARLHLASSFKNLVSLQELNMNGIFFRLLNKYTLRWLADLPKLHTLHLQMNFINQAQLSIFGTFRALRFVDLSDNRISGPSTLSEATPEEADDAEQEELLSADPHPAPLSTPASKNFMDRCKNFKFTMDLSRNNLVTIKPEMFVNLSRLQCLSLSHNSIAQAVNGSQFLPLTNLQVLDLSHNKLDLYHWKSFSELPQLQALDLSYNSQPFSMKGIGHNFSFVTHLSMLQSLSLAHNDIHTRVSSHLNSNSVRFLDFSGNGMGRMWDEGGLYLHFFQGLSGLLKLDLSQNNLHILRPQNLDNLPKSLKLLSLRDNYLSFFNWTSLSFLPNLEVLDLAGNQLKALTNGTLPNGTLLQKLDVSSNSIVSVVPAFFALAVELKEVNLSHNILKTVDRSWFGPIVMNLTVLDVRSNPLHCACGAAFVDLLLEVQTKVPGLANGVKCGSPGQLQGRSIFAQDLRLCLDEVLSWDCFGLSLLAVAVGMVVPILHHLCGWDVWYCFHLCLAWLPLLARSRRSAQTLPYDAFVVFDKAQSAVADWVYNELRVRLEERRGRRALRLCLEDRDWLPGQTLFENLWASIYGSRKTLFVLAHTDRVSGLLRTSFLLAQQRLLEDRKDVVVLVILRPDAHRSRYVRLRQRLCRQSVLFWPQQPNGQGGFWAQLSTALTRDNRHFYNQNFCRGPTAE
Method in brief: (§1)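 C57BL/6 mouse spleen cells were cultured with agonists at 0.1, 0.3, 1, 3 and 10 μg/mL for 24 h. Secreted IL-12 and IL-6 in the supernatants were measured by ELISA. Values are averages of triplicate wells from one representative of at least two independent experiments.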

[3] = molecular target: T2, Toll-like receptor 9 (Mus musculus); experiment: Activation of mouse TLR9 expressed in HEK293 cells assessed as induction of NF-kappaB activity after 18 hrs by SEAP assay; assay type: cell-based
Method in brief: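 HEK293 cells stably expressing mouse TLR9 were grown in DMEM with 10% heat-inactivated FBS. At 80% confluence they were transiently transfected with a SEAP reporter plasmid (100 ng/well, lipofectamine) for 6 h. Medium was then replaced and agonists were added for 18 h. Supernatant SEAP was read with QuantiBlue substrate at 620-645 nm. Results are expressed as fold NF-κB activity over PBS control.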

[4] = molecular target: T2, Toll-like receptor 9 (Mus musculus); experiment: Induction of TLR9-mediated IL12 production in C57BL/6 mouse spleen cells after 24 hrs by ELISA; assay type: cell-based; method in brief: as §1

Measured: Activity

Cc1cn([C@H]2C[C@H](OCCn3c(=O)n(CCO)c(=O)n(CCOP(=O)(S)O[C@H]4C[C@H](n5cc(C)c(=O)[nH]c5=O)O[C@@H]4COP(=O)(S)O[C@H]4[C@@H](O)[C@H](n5ccc(N)nc5=O)O[C@@H]4COP(=O)(S)O[C@H]4C[C@H](n5cc(C)c(=O)[nH]c5=O)O[C@@H]4COP(=O)(S)O[C@H]4C[C@H](n5cc(C)c(=O)[nH]c5=O)O[C@@H]4COP(=O)(S)O[C@H]4C[C@H](n5ccc6c(=O)[nH]c(N)nc65)O[C@@H]4COP(=O)(S)O[C@H]4[C@@H](O)[C@H](n5ccc(N)nc5=O)O[C@@H]4COP(=O)(S)O[C@H]4C[C@H](n5cc(C)c(=O)[nH]c5=O)O[C@@H]4COP(=O)(S)O[C@H]4[C@@H](O)[C@H](n5cnc6c(=O)[nH]c(N)nc65)O[C@@H]4COP(=O)(S)O[C@H]4C[C@H](n5cc(C)c(=O)[nH]c5=O)O[C@@H]4COP(=O)(S)O[C@H]4[C@@H](O)[C@H](n5ccc(N)nc5=O)O[C@@H]4COP(=O)(S)O[C@H]4C[C@H](n5cc(C)c(=O)[nH]c5=O)O[C@@H]4CO)c3=O)[C@@H](COP(=O)(S)O[C@H]3[C@@H](O)[C@H](n4ccc(N)nc4=O)O[C@@H]3COP(=O)(S)O[C@H]3C[C@H](n4cc(C)c(=O)[nH]c4=O)O[C@@H]3COP(=O)(S)O[C@H]3C[C@H](n4cc(C)c(=O)[nH]c4=O)O[C@@H]3COP(=O)(S)O[C@H]3C[C@H](n4ccc5c(=O)[nH]c(N)nc54)O[C@@H]3COP(=O)(S)O[C@H]3[C@@H](O)[C@H](n4ccc(N)nc4=O)O[C@@H]3COP(=O)(S)O[C@H]3C[C@H](n4cc(C)c(=O)[nH]c4=O)O[C@@H]3COP(=O)(S)O[C@H]3[C@@H](O)[C@H](n4cnc5c(=O)[nH]c(N)nc54)O[C@@H]3COP(=O)(S)O[C@H]3C[C@H](n4cc(C)c(=O)[nH]c4=O)O[C@@H]3COP(=O)(S)O[C@H]3[C@@H](O)[C@H](n4ccc(N)nc4=O)O[C@@H]3COP(=O)(S)O[C@H]3C[C@H](n4cc(C)c(=O)[nH]c4=O)O[C@@H]3CO)O2)c(=O)[nH]c1=O (stereo not given in full)
active: [1] Dose-dependent effect | Mus musculus | [2] Dose-dependent effect | [3] Dose-dependent effect | [4] Dose-dependent effect
